Numbered stars: 1 amine (or outer) side, 2 acyl side, 3 side chain; on linkers, the order of the positions; unused ones are H or OH. Bridge positions count the residues as written; N and C are the ends. Side chains are listed from the residue outwards. Ends that are not written are not given here. Peptide text beside a SMILES is read from it. * marks the point of attachment. X1 = CC(=NO)C(C)(C)NCCC(CCNC(C)(C)C(C)=NO)CCN*; Glutaryl = O=C(CCCC(=O)[*:2])[*:1]
How the values were obtained:
shed Met = assay: Plasma shed Met electrochemiluminescent immunoassay; format: in vivo, human Met in mouse xenograft plasma; settings: for slope plasma shed Met/tumor mass: PHA-treated
Summary of the method: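 Blood was collected into EDTA tubes and centrifuged. Plasma was fast-frozen and stored at −70°C; samples from radiolabel-imaged mice were assayed after the radioactivity had decayed. Soluble Met ectodomain was measured by two-site electrochemiluminescent immunoassay with ruthenium-chelate-tagged detection antibody, against a recombinant Met ectodomain–IgG-Fc standard. Naive cohorts were sampled at 1–4 weeks, imaged cohorts at the end. Values were correlated with tumour mass by Spearman analysis, and slopes were given as ng/mL per g.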

MKN-45 xenografts [1] = assay: Tumor weight and histologic grading, Cy5^⋆⋆-Met peptide imaged cohort; format: in vivo, athymic female nude mice (human MKN-45 tumor); settings: treated
Summary of the method: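 Fluorescence-imaged MKN-45 mice, given the Met TKI 5 days on/2 days off or vehicle, were euthanised after the last imaging session (18 or 25 days). Tumours were weighed (fraction > 0.5 g), fixed in 10% neutral-buffered formalin and paraffin-embedded. Sections were stained with H&E for necrosis and ApopTag for apoptosis, then graded. n = 9 per group.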

[2] = system: gastric carcinoma cells (including MKN-45 cells); settings: cited from earlier work
MKN-45 xenografts [3] = assay: Tumor volume by 3D ultrasonography, [^99mTc]-Met peptide imaged cohort; format: in vivo, athymic female nude mice (human MKN-45 tumor); settings: 15 mg/kg i.p. daily
Summary of the method: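 After each weekly SPECT/CT session in the daily-dosed MKN-45 cohort (Met TKI 15 mg/kg i.p.), 3D ultrasonography was run at 40 MHz with a 0.076 mm step size. Tumour volume was obtained with a parallel ROI algorithm and expressed as % increase from baseline. n = 9 per group; groups were compared by Welch t-test (p < .05).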

[4] = system: human lung carcinoma cells; settings: cited from earlier work
MKN-45 xenografts [5] = assay: Longitudinal [^99mTc]-Met peptide SPECT imaging during PHA 665752 treatment; format: in vivo, athymic female nude mice (human MKN-45 tumor); settings: for decrease in [^99mTc]-Met peptide tumor uptake (%ID/g) vs vehicle: PHA 665752 15 mg/kg i.p. daily
Summary of the method: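 Female nude mice carried s.c. MKN-45 xenografts, 30–50 mm³ at baseline. They received the Met TKI at 15 mg/kg i.p. in 5% DMSO:saline, or vehicle, daily for 3–4 weeks. SPECT/CT imaging was done 90 min after injection of ⁹⁹ᵐTc-labelled Met peptide, at baseline and then weekly. Tumour uptake was expressed as %ID/g normalised to a 20 g mouse. n = 9 per group; groups were compared by Welch t-test.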

Met tyrosine kinase = settings: cited from earlier work
MKN-45 xenografts [6] = assay: Longitudinal Cy5^⋆⋆-Met peptide fluorescence imaging during PHA 665752 treatment; format: in vivo, athymic female nude mice (human MKN-45 tumor); settings: for decrease in Cy5^⋆⋆-Met fluorescent signal intensity in tumors vs vehicle: PHA 665752 5 days on/2 days off, n = 9, p < .05
MKN-45 xenografts [7] = assay: Tumor weight and histologic grading; format: in vivo, athymic female nude mice (human MKN-45 tumor)
Summary of the method: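 SPECT-imaged MKN-45 mice, given the Met TKI daily i.p. or vehicle, were euthanised after the last imaging session at 3 weeks. Tumours were weighed (> 0.5 g counted) and formalin-fixed, paraffin-embedded sections were stained with H&E (necrosis, graded up to +4 severe) or ApopTag (apoptosis).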

[8] = system: tumor responses to Met-targeted therapeutics; settings: ref [19],[26],[47],[48], cited from earlier work
[9] = system: extracellular domain of human Met; settings: fluorescence polarization; cited from earlier work
U87-MG xenografts = assay: in vivo; set-up: species or system athymic female nude mice (human U87-MG tumor)
in vivo [10] = assay: in vivo; set-up: species or system athymic female nude mice (human U87-MG tumor); settings: female, athymic nude (Ncr-nu/nu), mouse, iv, total radioactivity
in vivo [11] = assay: in vivo; set-up: species or system athymic female nude mice (human MKN-45 tumor); settings: female, athymic nude (Ncr-nu/nu), mouse, iv, total radioactivity
MKN-45 xenografts [12] = assay: in vivo; set-up: species or system athymic female nude mice (human MKN-45 tumor)
MKN-45 xenografts [13] = format: in vivo, athymic female nude mice (human MKN-45 tumor); settings: 60 minutes postinjection
Met (U87-MG cells) = assay: Saturation binding, U87-MG cells; set-up: species or system human
Summary of the method: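 U87-MG cells were grown in DMEM with 2 mM L-glutamine, 0.1 mM NEAA, 1 mM pyruvate and 10% FBS, then placed in tubes (0.2–1.0 × 10⁶ cells) on the assay day. Duplicates were incubated with 0.2–10 nM ⁹⁹ᵐTc-labelled Met peptide for 2 h at 4°C, with nonspecific binding defined by 10^−6.3 M unlabelled peptide. Pellets were washed twice with PBS and counted. MKN-45 cells were plated (0.2 × 10⁶/well) the day before and trypsinised for counting. Kd and Bmax came from one-site nonlinear fits.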

MKN-45 xenografts [14] = system: MKN-45 xenografts; set-up: species or system athymic female nude mice (human MKN-45 tumor); settings: in vivo
in vivo [15] = assay: in vivo; set-up: species or system athymic female nude mice (human SNU-16 tumor); settings: female, athymic nude (Ncr-nu/nu), mouse, iv, total radioactivity
SNU-16 xenografts = assay: in vivo; set-up: species or system athymic female nude mice (human SNU-16 tumor)
[16] = molecular target: T1, hepatocyte growth factor tyrosine kinase receptor (Met) (human (endogenous in MKN-45 and U87-MG), UniProt P08581 25-1390); assay: in vivo biodistribution with blocking
[17] = molecular target: T1, hepatocyte growth factor tyrosine …; assay: radioligand binding

T1 sequence (P08581 25-1390): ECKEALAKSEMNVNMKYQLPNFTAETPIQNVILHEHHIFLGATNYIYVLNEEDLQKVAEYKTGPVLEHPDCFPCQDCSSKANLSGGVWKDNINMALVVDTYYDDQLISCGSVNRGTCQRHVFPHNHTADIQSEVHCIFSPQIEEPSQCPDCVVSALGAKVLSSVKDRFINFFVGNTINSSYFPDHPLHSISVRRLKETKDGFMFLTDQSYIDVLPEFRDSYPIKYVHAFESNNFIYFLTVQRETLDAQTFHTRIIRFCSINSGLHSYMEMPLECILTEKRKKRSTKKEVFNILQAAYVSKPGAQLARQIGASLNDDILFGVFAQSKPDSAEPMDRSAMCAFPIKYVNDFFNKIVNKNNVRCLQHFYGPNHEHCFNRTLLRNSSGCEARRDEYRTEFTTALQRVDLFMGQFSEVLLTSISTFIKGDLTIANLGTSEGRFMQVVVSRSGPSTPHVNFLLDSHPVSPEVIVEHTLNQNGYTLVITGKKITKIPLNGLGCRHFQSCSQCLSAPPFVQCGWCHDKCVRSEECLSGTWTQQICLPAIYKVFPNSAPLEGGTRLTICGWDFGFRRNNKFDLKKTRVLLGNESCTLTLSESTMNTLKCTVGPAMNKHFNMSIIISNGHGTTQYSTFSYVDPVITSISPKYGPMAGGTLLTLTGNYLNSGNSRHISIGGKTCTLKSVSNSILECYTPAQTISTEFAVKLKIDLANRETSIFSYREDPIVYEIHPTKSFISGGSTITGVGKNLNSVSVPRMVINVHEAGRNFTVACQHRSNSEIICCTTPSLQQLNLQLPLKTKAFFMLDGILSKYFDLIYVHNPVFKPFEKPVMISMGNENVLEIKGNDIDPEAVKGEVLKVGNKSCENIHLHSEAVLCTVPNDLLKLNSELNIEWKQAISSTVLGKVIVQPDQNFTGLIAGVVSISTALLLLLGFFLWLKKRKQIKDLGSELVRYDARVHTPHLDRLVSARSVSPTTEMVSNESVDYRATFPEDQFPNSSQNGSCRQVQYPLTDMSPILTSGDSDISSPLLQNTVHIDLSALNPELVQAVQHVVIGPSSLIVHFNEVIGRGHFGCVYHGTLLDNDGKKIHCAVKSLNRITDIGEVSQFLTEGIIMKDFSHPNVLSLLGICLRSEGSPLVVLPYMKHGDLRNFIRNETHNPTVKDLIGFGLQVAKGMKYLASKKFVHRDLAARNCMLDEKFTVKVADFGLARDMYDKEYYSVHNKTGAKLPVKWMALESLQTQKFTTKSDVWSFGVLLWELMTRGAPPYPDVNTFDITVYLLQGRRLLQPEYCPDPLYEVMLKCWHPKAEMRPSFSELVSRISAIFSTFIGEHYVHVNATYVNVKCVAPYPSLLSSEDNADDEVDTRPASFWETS

Cc1[nH]c(/C=C2\C(=O)Nc3ccc(S(=O)(=O)Cc4c(Cl)cccc4Cl)cc32)c(C)c1C(=O)N1CCC[C@@H]1CN1CCCC1 [PHA 665752, (2R)-1-[[5-[(Z)-[5-[[(2,6-dichlorophenyl)methyl]sulfonyl]-1,2-dihydro-2-oxo-3H-indol-3-ylidene]methyl]-2,4-dimethyl-1H-pyrrol-3-yl]–carbonyl]-2-(1-pyrrolidinylmethyl) pyrrolidine]
increase in plasma shed Met (ng/mL per g tumor) vs vehicle (shed Met; 1, 2, and 3 to 4 weeks after treatment): ~ 2 fold
slope plasma shed Met/tumor mass (shed Met; imaged xenografts, n = 7 (vehicle 43.7)): 77.7 (ng/mL)/(g)
slope plasma shed Met/tumor mass (shed Met; nonimaged xenografts (vehicle 43.8)): 77.5 (ng/mL)/(g)
tumors with minimal (1+) apoptosis (MKN-45 xenografts [1]; 18 or 25 days (vehicle 78%)): 33%
tumors > 0.5 g (MKN-45 xenografts [1]; 18 or 25 days (vehicle 89%)): 78%
drug resistance on prolonged exposure [2]: acquired drug resistance associated with increased levels of Met
extracellular Met expression [2]: extracellular Met expression appeared unchanged
inhibition of Met phosphorylation [2]: pronounced inhibition of Met phosphorylation
decrease in tumor volume vs vehicle (MKN-45 xenografts [3]; day 8, n = 9, not significant): 25%
decrease in tumor volume vs vehicle (MKN-45 xenografts [3]; day 21, n = 9, p = .016): 55%
total surface Met expression [4]: total surface Met expression increased
tumor uptake of [^99mTc]-Met peptide after PHA 665752 (MKN-45 xenografts [5]; MKN-45 xenografts): significantly decreased as early as 1 week
decrease in [^99mTc]-Met peptide tumor uptake (%ID/g) vs vehicle (MKN-45 xenografts [5]; day 8, n = 9, p = .005): 43%
decrease in [^99mTc]-Met peptide tumor uptake (%ID/g) vs vehicle (MKN-45 xenografts [5]; day 21, n = 9, not significant): 25%
tumorigenicity, apoptosis and necrosis (Met tyrosine kinase): reduction of tumorigenicity accompanied with increases in apoptosis and necrosis
fluorescent signal intensity and tumor volume vs vehicle (MKN-45 xenografts [6]; 25 days, n = 6 treated, 5 vehicle): these decreases were not significant
decrease in Cy5^⋆⋆-Met fluorescent signal intensity in tumors vs vehicle (MKN-45 xenografts [6]; 11 days): 54%
decrease in Cy5^⋆⋆-Met fluorescent signal intensity in tumors vs vehicle (MKN-45 xenografts [6]; 18 days): 55%
tumors with moderately severe apoptosis (MKN-45 xenografts [7]; ApopTag, after 3 weeks PHA 665752): 22%
fraction of severely necrotic tumors (MKN-45 xenografts [7]; H&E, after 3 weeks PHA 665752 (vehicle also 78%)): 78%
fraction of tumors > 0.5 g (MKN-45 xenografts [7]; after 3 weeks PHA 665752): 44%

Cc1cn([C@H]2C[C@H]([18F])[C@@H](CO)O2)c(=O)[nH]c1=O [[^18F]FLT, [^18F]fluorothymidine]
PET detection of tumor response to crizotinib and BAY 853474 [8]: detected a robust tumor response

Cys4–16, 6–14; Ac-Ala-Gly-Ser-Cys-Tyr-Cys-Ser-Gly-Pro-Pro-Arg-Phe-Glu-Cys-Trp-Cys-Tyr-Glu-Thr-Glu-Gly-Thr-Gly-Gly-Gly-Lys (bicyclic or more) [unlabeled Met peptide]
IC50 [9]: 90 nM

OC[C@H]1OC(O)[C@H]([18F])[C@@H](O)[C@@H]1O (some centres unmarked) [[^18F]FDG, [^18F]fluorodeoxyglucose]
PET detection of tumor response to crizotinib ([8]; Met intracellular kinase inhibition): failed to detect tumor responses
PET detection of tumor response to CE-355621 ([8]; mAb targeting the Met extracellular domain): detected early tumor responses

CC(=O)N[C@@H](C)C(=O)NCC(=O)N[C@@H](CO)C(=O)N[C@H]1CSSC[C@@H](C(=O)N[C@@H](Cc2ccc(O)cc2)C(=O)N[C@@H](CCC(=O)O)C(=O)N[C@H](C(=O)N[C@@H](CCC(=O)O)C(=O)NCC(=O)N[C@H](C(=O)NCC(=O)NCC(=O)NCC(=O)N[C@@H](CCCCNC(=O)CCCC(=O)NCCC(CCNC(C)(C)C(C)=NO)CCNC(C)(C)C(C)=NO)C(N)=O)[C@@H](C)O)[C@@H](C)O)NC(=O)[C@H](Cc2c[nH]c3ccccc23)NC(=O)[C@@H]2CSSC[C@H](NC(=O)[C@H](Cc3ccc(O)cc3)NC1=O)C(=O)N[C@@H](CO)C(=O)NCC(=O)N1CCC[C@H]1C(=O)N1CCC[C@H]1C(=O)N[C@@H](CCCNC(=N)N)C(=O)N[C@@H](Cc1ccccc1)C(=O)N[C@@H](CCC(=O)O)C(=O)N2 (some centres unmarked) [[^99mTc]-Met peptide, metal not drawn] (Ac-AGSCYCSGPPRFECWCYETEGTGGGK([Glutaryl-X1])-NH2; disulfide 4-16, 6-14; C-terminus assumed)
tumor to muscle ratio reduced vs MKN-45 (U87-MG xenografts): 10-16 fold
tissue uptake at 1 h (in vivo [10]): 1.19 ± 0.11 %ID/g
tissue uptake at 2 h (in vivo [10]): 0.71 ± 0.15 %ID/g
tissue uptake at 3 h (in vivo [10]): 0.58 ± 0.09 %ID/g
tissue to tissue ratio at 0.5 h (in vivo [11]): 9.8 ± 2.1
tissue to tissue ratio at 1 h (in vivo [11]): 30.1 ± 3.3
tissue to tissue ratio at 2 h (in vivo [11]): 49.6 ± 11.3
tissue to tissue ratio at 3 h (in vivo [11]): 55.2 ± 13.4
clearance (MKN-45 xenografts [12]): > 70%
kidney to muscle ratio exceeding tumor to muscle ratio (MKN-45 xenografts [12]): 1.6-3 fold
primary route of excretion (MKN-45 xenografts [12]): renal clearance as the primary route of excretion
effect on shed Met plasma concentrations (shed Met; imaged vs nonimaged xenografts): does not appear to alter shed Met plasma concentrations
visualization of MKN-45 tumors (MKN-45 xenografts [13]): clearly visualized at 60 minutes
IC50 [9]: ~200 nM
specific binding (Met (U87-MG cells); U87-MG cells (low Met), 2 hours at 4°C): < 40%
Bmax U87-MG lower than MKN-45 (Met (U87-MG cells); U87-MG vs MKN-45 cells): ~ 90 fold
reduction in slope (%ID/g), larger vs smaller tumors (MKN-45 xenografts [14]): 2-3 fold
slope (%ID/g) of total uptake per tumor vs tumor weight (MKN-45 xenografts [14]): 4.2 %ID/g
tissue uptake at 0.5 h (in vivo [15]): 4.59 ± 0.5 %ID/g
tissue uptake at 1 h (in vivo [15]): 2.61 ± 0.82 %ID/g
tissue uptake at 2 h (in vivo [15]): 1.3 ± 0.34 %ID/g
tumor to muscle ratio reduced vs MKN-45 (SNU-16 xenografts): 2-4 fold
uptake in nontarget tissues (SNU-16 xenografts): comparable to the MKN-45 xenografts

B1: unlabeled Met peptide (AH-111972 trifluoracetate salt [DX-1662]) (peptide)
peptide: Ac-AGSCYCSGPPRFECWCYETEGTGGGK
modifications: disulfide 6-14, 4-16; also: trifluoroacetate salt
percent decrease of tumor to muscle ratio of [^99mTc]-Met peptide [16]: 53%

B2: [^99mTc]-Met peptide (AH-113018) (peptide)
peptide: Ac-AGSCYCSGPPRFECWCYETEGTGGGK(cPn216)
modifications: disulfide 6-14, 4-16; also: 99mTc chelated by cPn216
Kd [17]: 3.31 nM
